The source made the active and inactive calls. No cut-off for these calls is given here.
Columns and labels:
[1] = target: T1, Signal transducer and activator of transcription 3 (Mus musculus, UniProt P42227); experiment: Inhibition of oligonucleotide [32P]-labelled 5'-AGCITCATTTCCCGTAAATCCCTA probe binding to STAT3 SH2 domain (unknown origin) preincubated for 30 mins followed by hSIE probe addition by EMSA analysis
[2] = Inhibition of oligonucleotide [32P]-labelled 5'-AGATTTCTAGGAATTCAA probe binding to STAT5 homodimer in mouse NIH3T3 nuclear extract preincubated for 30 mins followed by MGFe probe addition by EMSA analysis
MDA-MB-231 [3] = experiment: Antiproliferative activity against human MDA-MB-231 cells assessed as reduction in cell viability incubated for 72 hrs by CyQuant assay; format: functional, cell-based; conditions: MDA-MB-231, 72 h
[4] = target: T2, Signal transducer and activator of transcription 1 (Mus musculus) (UniProt P42225); experiment: Inhibition of oligonucleotide [32P]-labelled 5'-AGCITCATTTCCCGTAAATCCCTA probe binding to STAT1 homodimer in mouse NIH3T3 nuclear extract at 10 uM preincubated for 30 mins followed by hSIE probe addition by EMSA analysis
T2 sequence (whole entry): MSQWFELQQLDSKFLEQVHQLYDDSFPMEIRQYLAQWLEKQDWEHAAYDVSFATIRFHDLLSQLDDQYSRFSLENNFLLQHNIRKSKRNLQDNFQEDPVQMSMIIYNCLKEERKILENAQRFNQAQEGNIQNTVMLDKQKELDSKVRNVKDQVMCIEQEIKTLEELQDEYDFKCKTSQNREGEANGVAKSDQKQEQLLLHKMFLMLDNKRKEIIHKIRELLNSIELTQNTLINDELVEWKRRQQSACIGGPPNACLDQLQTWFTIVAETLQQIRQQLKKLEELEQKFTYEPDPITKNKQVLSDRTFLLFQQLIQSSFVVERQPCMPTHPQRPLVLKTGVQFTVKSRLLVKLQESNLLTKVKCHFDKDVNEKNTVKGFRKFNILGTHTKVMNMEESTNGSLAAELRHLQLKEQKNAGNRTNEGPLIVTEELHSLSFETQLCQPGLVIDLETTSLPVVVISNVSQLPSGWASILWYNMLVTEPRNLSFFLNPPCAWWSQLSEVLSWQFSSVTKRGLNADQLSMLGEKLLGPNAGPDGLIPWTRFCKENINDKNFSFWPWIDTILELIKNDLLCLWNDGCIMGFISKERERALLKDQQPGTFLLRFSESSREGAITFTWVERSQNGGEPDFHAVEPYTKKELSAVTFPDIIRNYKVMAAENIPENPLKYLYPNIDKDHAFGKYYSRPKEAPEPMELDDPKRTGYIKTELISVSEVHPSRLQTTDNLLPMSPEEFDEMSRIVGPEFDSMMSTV

NIH3T3 = experiment: Inhibition of oligonucleotide [32P]-labelled 5'-AGATTTCTAGGAATTCAA probe binding to STAT5 homodimer in mouse NIH3T3 nuclear extract at 10 uM preincubated for 30 mins followed by MGFe probe addition by EMSA analysis
MCF7 [5] = experiment: Antiproliferative activity against human MCF7 cells assessed as reduction in cell viability incubated for 72 hrs by CyQuant assay; format: functional, cell-based; conditions: MCF7, 72 h
MDA-MB-468 = experiment: Antiproliferative activity against human MDA-MB-468 cells harbouring STAT3 assessed as reduction in cell viability incubated for 72 hrs by CyQuant assay; format: functional, cell-based; conditions: MDA-MB-468, 72 h
MCF-10A = experiment: Cytotoxicity against human MCF-10A cells assessed as reduction in cell viability incubated for 72 hrs by CyQuant assay; format: cell-based
[6] = target: Signal transducer and activator of transcription 3 (Homo sapiens) (UniProt P40763); experiment: Inhibition of oligonucleotide [32P]-labelled 5'-AGCITCATTTCCCGTAAATCCCTA hSIE probe binding to STAT3 in human MDA-MB-468 cell nuclear extract at 5 uM by EMSA analysis; conditions: time upper […], TDE = time-dependent effect
MCF7 [7] = experiment: Antiproliferative activity against human MCF7 cells assessed as reduction in cell viability at 2 uM incubated for 24 hrs by Trypan blue exclusion dye based phase contrast microscopic analysis; format: functional
In short: (§1)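 Cells in 6-well culture, untreated or treated once with 2 μM compound. Harvested every 24 h (up to 96 h) and counted as viable cells by trypan blue exclusion under phase-contrast microscopy. Counts plotted against duration of treatment.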

MDA-MB-231 [8] = experiment: Anticlonogenic activity against human MDA-MB-231 cells assessed as inhibition of colony formation upto 1 uM incubated for 4 hrs by crystal violet staining based assay; format: functional, cell-based; conditions: dose microM <=1, time 4.0 hrs
In short: (§2)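 MDA-MB-231 cells seeded as single-cell cultures (250 cells per well), treated once the next day with compound at 0–1 μM and grown until large colonies were visible. Colonies stained with crystal violet for 4 h and photographed. Three independent determinations.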

[9] = target: Signal transducer and activator of transcription 3 (Homo sapiens) (UniProt P40763); experiment: Inhibition of STAT3 phosphorylation at Y705 residues in human MDA-MB-468 whole cell lysate at 0.5 to 2 uM incubated for 2 hrs by immunoblotting analysis; format: subcellular; conditions: dose 0.5-2 µM
[10] = target: Signal transducer and activator of transcription 3 (Homo sapiens) (UniProt P40763); experiment: Inhibition of oligonucleotide [32P]-labelled 5'-AGCITCATTTCCCGTAAATCCCTA hSIE probe binding to STAT3 in human MDA-MB-468 cell nuclear extract at 0.5 to 5 uM incubated for 3 hrs by EMSA analysis; conditions: dose 0.5-5 µM
MDA-MB-231 [11] = experiment: Antiproliferative activity against human MDA-MB-231 cells harbouring STAT3 assessed as reduction in cell viability at upto 10 uM incubated for 72 hrs by CyQuant assay; format: functional, cell-based; conditions: MDA-MB-231, 72 h
[12] = target: T1, Signal transducer and activator of transcription 3; experiment: Inhibition of oligonucleotide [32P]-labelled 5'-AGCITCATTTCCCGTAAATCCCTA probe binding to STAT3 SH2 domain in mouse NIH3T3/v-Src nuclear extract preincubated for 30 mins followed by hSIE probe addition by EMSA analysis; format: subcellular, Nucleus
[13] = target: Signal transducer and activator of transcription 3 (Homo sapiens) (UniProt P40763); experiment: Binding affinity to STAT3 (unknown origin) assessed as change in entropy by isothermal titration calorimetry
[14] = target: Signal transducer and activator of transcription 3 (Homo sapiens) (UniProt P40763); experiment: Binding affinity to STAT3 (unknown origin) assessed as change in enthalpy by isothermal titration calorimetry
MDA-MB-231 [15] = experiment: Anticlonogenic activity against human MDA-MB-231 cells assessed as inhibition of colony formation at 0.5 to 1 uM incubated for 4 hrs by crystal violet staining based assay; format: functional, cell-based; conditions: dose 0.5-1 µM; in short: as §2
MDA-MB-231 [16] = experiment: Antiproliferative activity against human MDA-MB-231 cells assessed as reduction in cell viability at 2 uM incubated for 24 hrs by Trypan blue exclusion dye based phase contrast microscopic analysis; format: functional; in short: as §1
[17] = target: Signal transducer and activator of transcription 3 (Homo sapiens) (UniProt P40763); experiment: Inhibition of STAT3 phosphorylation at Y705 residues in human MDA-MB-468 whole cell lysate at 3 uM at 24 hrs by immunoblotting analysis; format: subcellular
In short: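 MDA-MB-468 cells (DMEM, 10% heat-inactivated FBS) treated with 3 μM compound for 3–24 h or 0.05% DMSO; equal-protein whole-cell RIPA lysates run on SDS-PAGE and immunoblotted for pY705STAT3, total STAT3 and tubulin. Representative of two to three independent determinations.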

T1 sequence (P42227 whole entry, the tested form may be a part): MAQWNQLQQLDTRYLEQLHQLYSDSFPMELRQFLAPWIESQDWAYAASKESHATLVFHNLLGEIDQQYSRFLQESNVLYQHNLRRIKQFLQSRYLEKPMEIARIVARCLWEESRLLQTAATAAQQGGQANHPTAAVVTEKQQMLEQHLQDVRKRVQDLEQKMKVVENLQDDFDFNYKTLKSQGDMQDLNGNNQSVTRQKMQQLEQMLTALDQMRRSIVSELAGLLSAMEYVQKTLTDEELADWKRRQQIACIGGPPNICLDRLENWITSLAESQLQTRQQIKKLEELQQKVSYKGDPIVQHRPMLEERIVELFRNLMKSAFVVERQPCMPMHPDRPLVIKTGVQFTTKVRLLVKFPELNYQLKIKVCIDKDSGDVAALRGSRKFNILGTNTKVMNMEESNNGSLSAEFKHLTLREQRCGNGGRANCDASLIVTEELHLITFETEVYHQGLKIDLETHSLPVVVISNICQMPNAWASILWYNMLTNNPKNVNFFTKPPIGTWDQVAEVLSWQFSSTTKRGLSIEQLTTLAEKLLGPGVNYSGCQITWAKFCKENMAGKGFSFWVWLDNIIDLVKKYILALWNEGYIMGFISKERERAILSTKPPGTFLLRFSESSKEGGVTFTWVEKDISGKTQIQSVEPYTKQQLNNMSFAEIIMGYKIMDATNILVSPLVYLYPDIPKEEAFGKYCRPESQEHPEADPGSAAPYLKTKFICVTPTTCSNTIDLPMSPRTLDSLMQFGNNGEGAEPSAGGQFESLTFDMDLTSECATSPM
Sequence of Signal transducer and activator of transcription 3 (Homo sapiens) (P40763 whole entry): as the sequence (P42227 whole entry, the tested form may be a part) above, with D760E counted along it

SMILES | EC50 (MDA-MB-231 [3]) [µM] | inhibition [4] | inhibition (NIH3T3) | EC50 (MCF7 [5]) [µM] | EC50 (MDA-MB-468) [µM] | EC50 (MCF-10A) [µM] | further results
O=C(NO)c1ccc(N(Cc2cnc(C3CCCCC3)cn2)C(=O)[C@H]2CCN2S(=O)(=O)c2c(F)c(F)c(F)c(F)c2F)c(F)c1 | – | – | – | – | – | – | IC50 [1]: > 2 µM
O=C(O)c1ccc(N(Cc2ccc(C3CCCCC3)cc2)C(=O)[C@H]2CCN2S(=O)(=O)c2c(F)c(F)c(F)c(F)c2F)c(F)c1 | > 10 | – | – | – | – | – | IC50 [2]: 17.5 µM
O=C(O)c1ccc(N(Cc2ccc(C3CCOCC3)nc2)C(=O)[C@H]2CCN2S(=O)(=O)c2c(F)c(F)c(F)c(F)c2F)cc1O | – | Active | Active | – | – | – | –
O=C(NO)c1ccc(N(Cc2ccc(C3CCCCC3)cc2)C(=O)[C@H]2CCN2S(=O)(=O)c2c(F)c(F)c(F)c(F)c2F)cc1O | 5.1 | Active | Active | 9.7 | 6.4 | 7.5 | –
CNC(=O)c1ccc(N(Cc2ccc(C3CCCCC3)cn2)C(=O)[C@H]2CCN2S(=O)(=O)c2c(F)c(F)c(F)c(F)c2F)cc1O | 1.8 | Active | Active | 3.8 | 1.8 | 4.6 | inhibition [6]: Tde; Activity (MCF7 [7]): inactive; inhibition (MDA-MB-231 [8]): inactive
O=C(O)c1ccc(N(Cc2ccc(C3CCCC3)cc2)C(=O)[C@H]2CCN2S(=O)(=O)c2c(F)c(F)c(F)c(F)c2F)cc1O | – | Active | Active | – | – | – | –
CC(=O)c1cc2c(o1)C(=O)c1ccccc1C2=O [NAPABUCASIN] | – | – | – | 1.49 | – | – | inhibition [9]: Active; inhibition [10]: Active; EC50 (MDA-MB-231 [11]): 1.8 µM
O=C(O)c1ccc(N(Cc2ccc(C3CCCCC3)nc2)C(=O)[C@H]2CCN2S(=O)(=O)c2c(F)c(F)c(F)c(F)c2F)cc1O | – | Active | Active | – | – | – | –
COC(=O)c1ccc(N(Cc2ccc(C3CCCCC3)cc2)C(=O)[C@H]2CCN2S(=O)(=O)c2c(F)c(F)c(F)c(F)c2F)c(F)c1 | 4.4 | Active | Active | – | – | – | IC50 [12]: > 4 µM
O=C1NC(=O)c2cc(N(Cc3ccc(C4CCCCC4)cn3)C(=O)[C@H]3CCN3S(=O)(=O)c3c(F)c(F)c(F)c(F)c3F)ccc21 | 1.7 | – | – | 7 | 1.9 | 8.1 | inhibition [6]: Tde; Activity (MCF7 [7]): inactive; -TdeltaS [13]: -3.25 kcal/mol; deltaH [14]: -4.97 kcal/mol; inhibition (MDA-MB-231 [15]): Active; Activity (MDA-MB-231 [16]): Active; inhibition [17]: inactive
COC(=O)c1ccc(N(Cc2ccc(C3CCCCC3)cc2)C(=O)[C@H]2CCN2S(=O)(=O)c2c(F)c(F)c(F)c(F)c2F)cc1O | 2.7 | Active | Active | – | – | – | IC50 [12]: > 4 µM
COC(=O)c1ccc(N(Cc2cnc(C3CCCCC3)cn2)C(=O)[C@H]2CCN2S(=O)(=O)c2c(F)c(F)c(F)c(F)c2F)c(F)c1 | – | – | – | 8.9 | 1.4 | 4 | IC50 [12]: > 10 µM; inhibition (MDA-MB-231 [15]): Active
